The data set in a line: Metabolic stability in human liver microsome assessed as compound remaining after 30 mins. The format is ADME. Particulars: liver microsomes, read-out: Stability. In short, it runs like this:
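Human liver microsomes, 30 min incubation; read-out is percent of parent compound remaining.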
A general note: Liver microsomes are vesicles of endoplasmic reticulum, rich in cytochrome P450 enzymes.

With `CN1C[C@@H]2C[C@H]1CN2c1ccc(-c2ccc3[nH]ccc3c2)nn1`, the remaining at 0.5 h was 97%.

For the origin of these results see ChEMBL document CHEMBL1155544, “Syntheses and structure-activity relationship (SAR) studies of 2,5-diazabicyclo[2.2.1]heptanes as novel alpha7 neuronal nicotinic receptor (NNR) ligands” (Bioorg Med Chem Lett, 2010).
